Laboratory results reported in PMC7953430 (Chemical Science, 2020).
Where “and” joins values, the source holds several entries; their conditions need not be identical. Equal entries are not always repeated. Where two headings read alike, the source gives them in different places.

Assays:
[1] = Singlet oxygen sensitization quantum yield; format: physicochemical; conditions: PF6 salts; for ΦΔ singlet oxygen quantum yield: air-saturated MeCN, excitation wavelength in brackets; for 1O2 quantum yield ΦΔ: MeCN
Outline: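 ΦΔ was measured from ¹O₂ emission near 1276 nm, relative to [Ru(bpy)₃](PF₆)₂ (ΦΔ = 0.56 in aerated MeCN). Samples were 5–20 μM PF₆⁻ salts in air-bubbled, CaH₂-distilled MeCN. Excitation was at the longest wavelength maximising 1268 nm emission. Absorbance and refractive index corrections were applied, in triplicate.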

[2] = Solubility in high ionic strength solvents; format: physicochemical; conditions: DPBS, media
[3] = test system: SK-MEL-28 human skin melanoma cells; test: Resazurin; format: cell-based
[4] = aerated MeCN; cited from earlier work
SK-MEL-28 cells [5] = test: NIR 753 nm photocytotoxicity on Modulight ML8500; format: cell-based, human; conditions: 10 μM, 300 mW cm^–2, 200*2 (≥400) J cm^–2, resazurin
Outline: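 SK-MEL-28 wells were illuminated one by one with a 753 nm laser at a constant 300 mW cm⁻² over 0–400 J cm⁻², at 37 °C and 5% CO₂. Viability was read by resazurin relative to dark wells, in triplicate.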

SK-MEL-28 cells [6] = test: Sulforhodamine B; format: cell-based, human; conditions: SRB, hypoxia, across light treatments
SK-MEL-28 cells [7] = test: Os-4T interassay repeats, resazurin, normoxia; format: cell-based, human
[8] = test system: B16-F10 murine melanotic melanoma cells; test: External validation; format: cell-based
Outline: (§1)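 SK-MEL-28 and B16-F10 cells (B16-F10 grown in DMEM) in log phase were seeded and dosed with 1 nM–300 μM test compound diluted in DPBS (<1.2% v/v DMSO). Plates were irradiated 15–22 h after dosing with broadband projector visible light or a red 630 nm LED panel (33–40 mW cm⁻², 100 J cm⁻²). Resazurin was read at 48 h (530/620 nm). PI was dark EC50/light EC50.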

SK-MEL-28 cells [9] = test: Os-4T interassay repeats, resazurin, hypoxia; format: cell-based, human
Outline: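 Hypoxic (1% O₂) SK-MEL-28 phototoxicity was read by resazurin across repeats under three light conditions. Repeat 0 was run in 96-well plates; repeats 1–5 were run within a month in 384-well plates. Plate maps, pipette tips and seed stock (repeats 4–5) were varied, and overhead lights were off in repeat 5. Cells were at passages 10–15, with three replicates per repeat.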

SK-MEL-28 cells [10] = test: Resazurin; format: cell-based, human
Outline: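 SK-MEL-28 cells were equilibrated at 1% O₂ for 2–3 h before dosing and kept hypoxic for at least 16 h. During illumination plates were sealed with qPCR films (about 20 °C, ≤1.5 h). Light was cool white (400–700 nm), green (523 nm) or red (633 nm) at 20 mW cm⁻² to 100 J cm⁻². Cells recovered in normoxia before the resazurin read. PI was dark EC50/light EC50.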

SK-MEL-28 cells [11] = test: NIR 733 nm photocytotoxicity, normoxia; format: cell-based, human; conditions: read-out: EC50 with 733 nm light, 100 J cm^–2, 5 mW cm^–2
Outline: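 Normoxic SK-MEL-28 monolayers in 384-well plates were illuminated with a 733 nm laser through a frontal diffuser (5 mW cm⁻², 100 J cm⁻²), with sham-treated dark controls. Viability was read by resazurin and EC50 was taken from the dose–response curve.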

female C57BL/6J mice = test: Maximum tolerated dose in mice; format: in vivo; conditions: ip doses above 100 mg kg^–1 (100, 125, 200); behaviour resolved after 2 h
[12] = test system: SK-MEL-28 human amelanotic melanoma cells; test: External validation; format: cell-based; conditions: SK-MEL-28, external validation
Outline: as §1

[13] = read-out: EC50 ± SEM Dark, normoxia 18.5–21% O2, no light
[14] = read-out: visible EC50, normoxia, visible light 100 J cm^–2

In the case of [Os(phen)2(IP-1T)]^2+ [Os-1T], the “ΦΔ singlet oxygen quantum yield” value [1] is reported as 0.42 [473].

For `[Cl-].[Cl-].[Os+2].c1cnc2c(c1)ccc1cccnc12.c1cnc2c(c1)ccc1cccnc12.c1cnc2c(c1)ccc1cccnc12` [[Os(phen)3]Cl2, reference compound], the “solubility in high ionic strength solvents” value [2] was over 300 µM, the “PI regardless of wavelength” value ([3]; normoxia, visible, green or red) was 2–4 and the EC50 [3, 13] was 158000 nM.

For [Os(phen)2(IP-2T)]^2+ [Os-2T], the “ΦΔ singlet oxygen quantum yield” value [1] was 0.49 [472] and the EC50 [3, 13] was 35700 nM.

In the case of `F[P-](F)(F)(F)(F)F.F[P-](F)(F)(F)(F)F.[Ru+2].c1ccc(-c2ccccn2)nc1.c1ccc(-c2ccccn2)nc1.c1ccc(-c2ccccn2)nc1` [[Ru(bpy)3](PF6)2], the “ΦΔ singlet oxygen quantum yield (standard)” value [4] is given as 0.56.

For [Os(phen)2(IP-4T)]^2+ [Os-4T], the “reduction of relative cell viability compared to dark” value (SK-MEL-28 cells [5]) was 14%, the “total growth inhibition (TGI), light-treated samples” value (SK-MEL-28 cells [6]) was 140 to 170 nM and the EC50 (SK-MEL-28 cells [7]; read-out: EC50 range over repeats, green, normoxia) was 1.16 to 25.4 nM. It also gave an EC50 (SK-MEL-28 cells [7]; read-out: EC50 range over repeats, red, normoxia) of 10 to 46.2 nM, an EC50 (SK-MEL-28 cells [7]; read-out: EC50 range over repeats, visible, normoxia) of 0.0178 to 8.91 nM and an EC50 (SK-MEL-28 cells [7]; read-out: average dark EC50 across repeats, either oxygen condition (normoxia and hypoxia), <7% variation) of 62800 nM. It also gave an EC50 (SK-MEL-28 cells [7]; read-out: average normoxic EC50, green, normoxia, repeats) of 11.7 nM, an EC50 (SK-MEL-28 cells [7]; read-out: average normoxic EC50, red, normoxia, repeats) of 30.8 nM and an EC50 (SK-MEL-28 cells [7]; read-out: average normoxic EC50, visible, normoxia, repeats) of 1.62 nM. For the same compound, the “PI Visible” value ([8]; B16-F10, dark EC50/visible EC50) was > 20 000 and > 10^4, the EC50 ([8]; read-out: visible EC50, B16-F10, external validation) was 15 nM and the “PI range across repeats and three light conditions” value (SK-MEL-28 cells [9]; hypoxia 1% O2) was 32 to 167. The “average hypoxic PI across the three light conditions” value (SK-MEL-28 cells [9]; hypoxia 1% O2, repeat 3 excluded) was 90, the “PI Green” value (SK-MEL-28 cells [10]; hypoxia 1% O2, dark EC50/green EC50) was 91 and > 90 and the “PI Visible” value (SK-MEL-28 cells [10]; hypoxia 1% O2, dark EC50/visible EC50) was over 90. For the same compound, the EC50 (SK-MEL-28 cells [10]; read-out: light EC50 values in hypoxia, hypoxia 1% O2, across visible, green, red light) was 651 to 835 nM, the “1O2 quantum yield ΦΔ” value [1] was 95% and the “ΦΔ singlet oxygen quantum yield” value [1] was 0.95 [525]. For the same compound, the EC50 (SK-MEL-28 cells [11]) was 803 nM, the EC50 ([3]; read-out: EC50 with green light, normoxia, green 523 nm, 100 J cm^–2) was 1 nM and the EC50 ([3]; read-out: EC50 with red light, normoxia, red 633 nm, 100 J cm^–2) was 10 nM. For the same compound, the EC50 [3, 13] was 65100 nM, the EC50 [3, 14] was 0.018 nM and the observed clinical toxicity (female C57BL/6J mice) was “mild toxicity”. For the same compound, the EC50 ([12]; read-out: red EC50) was 9.44 nM and the EC50 ([12]; read-out: visible EC50) was 2.91 nM.

In the case of [Os(phen)2(IP-3T)]^2+ [Os-3T], the “1O2 quantum yield ΦΔ” value [1] is reported as 51%, the “ΦΔ singlet oxygen quantum yield” value [1] is reported as 0.51 [525] and the “PI Green” value ([3]; normoxia, dark EC50/green 523 nm EC50) is reported as 103. The “PI Visible (phototherapeutic index)” value ([3]; normoxia, dark EC50/visible EC50) was 369 and the EC50 [3, 14] was 153 nM.

For [Os(phen)2(IP)]^2+ [Os-0T], the “ΦΔ singlet oxygen quantum yield” value [1] was 0.43 [473].
